According to ChEMBL document CHEMBL5143722, “Antimicrobial Peptides against Multidrug-Resistant Pseudomonas aeruginosa Biofilm from Cystic Fibrosis Patients” (J Med Chem, 2022):
Activity calls are given as the source filed them. The rule behind the calls is not given here.

Columns and labels:
Pseudomonas aeruginosa [1] = experiment: Antibiofilm activity against Pseudomonas aeruginosa clinical isolate 82 in artificial sputum medium at 25 uM incubated for 24 hrs by resazurin staining based microtiter plate method relative to control; format: functional
Summary of the method: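 Overnight cultures were washed, resuspended in BM2 to OD ~0.05, and diluted 1:100 into artificial sputum medium (pH 6.9). Biofilms grew 3 days at 37 °C with aerobic agitation in 24-well plates. Peptides (12.5–100 μM) were then added for 24 h with agitation. Biofilm was disrupted with cellulase for 1 h at 37 °C. Resazurin (0.02%) was added for 1–2 h, fluorescence read at ex 530/em 590 nm, and viability expressed as % of untreated wells.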

Pseudomonas aeruginosa [2] = experiment: Antibiofilm activity against Pseudomonas aeruginosa clinical isolate 82 assessed as inhibition of biofilm formation at 1.56 uM incubated for 24 hrs by crystal violet staining based microtiter plate method; format: functional, organism-based
Summary of the method: (§1)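 Washed overnight cultures in BM2 medium at 1 × 10^6 CFU/mL with 2-fold serial peptide dilutions in a U-bottom 96-well plate. Incubated 24 h at 37 °C without agitation. Unattached cells washed off, then 0.1% crystal violet stain read at 590 nm. No-bacteria blanks. Biomass expressed as % of untreated biofilm. At least three biological repeats.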

Pseudomonas aeruginosa [3] = experiment: Antibiofilm activity against Pseudomonas aeruginosa PAO1 in artificial sputum medium at 25 uM incubated for 24 hrs by resazurin staining based microtiter plate method relative to control; format: functional
Summary of the method: (§2)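 Washed overnight culture set to OD ~0.05 in BM2, diluted 1:100 into artificial sputum medium (pH 6.9) in 24-well plates. Grown 3 days aerobically at 37 °C with agitation. Peptides (12.5–100 μM) added for 24 h with agitation. Biofilm disrupted by cellulase for 1 h at 37 °C. Resazurin 0.02% for 1–2 h, fluorescence ex 530/em 590 nm; viability as % of untreated wells.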

Pseudomonas aeruginosa [4] = experiment: Bactericidal activity against Pseudomonas aeruginosa clinical isolate 24 derived from cystic fibrosis patient sputum assessed as killing rate at 10 uM measured after 1 hr by time-kill assay relative to control; format: functional
Summary of the method: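 Pooled CF patient sputum diluted 10-fold in 10 mM phosphate buffer (pH 7.0), centrifuged and 0.22 μm filtered. Bacteria at 10^6 CFU/mL in 10% sputum supernatant with 10 μM peptide for 1 h at 37 °C. Diluted and plated on LB agar; colonies counted against untreated plates.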

Pseudomonas aeruginosa [5] = experiment: Antibiofilm activity against Pseudomonas aeruginosa clinical isolate 82 in artificial sputum medium at 50 uM incubated for 24 hrs by resazurin staining based microtiter plate method; format: functional, organism-based; summary of the method: as §2
Pseudomonas aeruginosa [6] = experiment: Antibiofilm activity against Pseudomonas aeruginosa clinical isolate 59 assessed as inhibition of biofilm formation at 1.56 uM incubated for 24 hrs by crystal violet staining based microtiter plate method; format: functional, organism-based; summary of the method: as §1
Pseudomonas aeruginosa [7] = experiment: Antibiofilm activity against Pseudomonas aeruginosa clinical isolate 72 assessed as inhibition of biofilm formation at 1.56 uM incubated for 24 hrs by crystal violet staining based microtiter plate method; format: functional, organism-based; summary of the method: as §1
[8] = Drug degradation in cystic fibrosis patient derived sputum assessed as remaining activity at 100 uM measured after 30 mins by RP-HPLC analysis; format: ADME, tissue-based; conditions: human, read-out: Drug degradation
Summary of the method: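 Pooled CF patient sputum diluted 10-fold in Ca/Mg-free DPBS, centrifuged at 1000 rpm for 10 min. Peptide added to the supernatant at 100 μM final and held at 37 °C. Stopped with 10% HCl. Residual peptide measured by RP-HPLC on C18 with a 20–60% ACN gradient (0.1% TFA) over 50 min, as % of the unincubated mixture.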

Pseudomonas aeruginosa [9] = experiment: Induction of biofilm degradation of Pseudomonas aeruginosa clinical isolate 995 at sub MIC concentration incubated for 1 hr by crystal violet staining analysis; format: functional
Summary of the method: (§3)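 Bacteria at 1 × 10^6 CFU/mL in BM2 grown static at 37 °C for 24 h to form biofilm. Wells rinsed of unattached cells, then exposed for 1 h to serial peptide dilutions (1.56–50 μM). Washed, stained with 0.1% crystal violet, A590 read. Biomass given as % of untreated biofilm; no-bacteria wells as blanks. At least three biological repeats.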

Pseudomonas aeruginosa [10] = experiment: Induction of biofilm degradation of Pseudomonas aeruginosa clinical isolate 251 at sub MIC concentration incubated for 1 hr by crystal violet staining analysis; format: functional; summary of the method: as §3

CC(C)C[C@H](NC(=O)[C@H](CC(C)C)NC(=O)[C@H](CCCCN)NC(=O)[C@H](CC(C)C)NC(=O)[C@H](CC(C)C)NC(=O)[C@H](CCCCN)NC(=O)[C@H](CCCCN)NC(=O)[C@H](CC(C)C)NC(=O)[C@H](CC(C)C)NC(=O)[C@H](CCCCN)NC(=O)[C@H](CCCCN)NC(=O)[C@H](CC(C)C)NC(=O)[C@H](CC(C)C)NC(=O)[C@H](CCCCN)NC(=O)[C@@H](N)CC(C)C)C(N)=O
Activity (Pseudomonas aeruginosa [1]): 57.94% | inhibition (Pseudomonas aeruginosa [2]): Active | Activity (Pseudomonas aeruginosa [3]): 66.7% | Activity (Pseudomonas aeruginosa [4]): >97.91% | Activity (Pseudomonas aeruginosa [5]): Active | inhibition (Pseudomonas aeruginosa [6]): Active | inhibition (Pseudomonas aeruginosa [7]): Active

CC[C@H](C)[C@H](NC(=O)[C@H](CCCCN)NC(=O)[C@H](CCC(=O)O)NC(=O)[C@H](CCCCN)NC(=O)[C@H](CO)NC(=O)[C@H](CCCCN)NC(=O)[C@H](CCCNC(=N)N)NC(=O)[C@H](Cc1ccccc1)NC(=O)[C@H](Cc1ccccc1)NC(=O)[C@H](CC(=O)O)NC(=O)CNC(=O)[C@H](CC(C)C)NC(=O)[C@@H](N)CC(C)C)C(=O)NCC(=O)N[C@@H](CCCCN)C(=O)N[C@@H](CCC(=O)O)C(=O)N[C@@H](Cc1ccccc1)C(=O)N[C@@H](CCCCN)C(=O)N[C@@H](CCCNC(=N)N)C(=O)N[C@H](C(=O)N[C@H](C(=O)N[C@@H](CCC(N)=O)C(=O)N[C@@H](CCCNC(=N)N)C(=O)N[C@H](C(=O)N[C@@H](CCCCN)C(=O)N[C@@H](CC(=O)O)C(=O)N[C@@H](Cc1ccccc1)C(=O)N[C@@H](CC(C)C)C(=O)N[C@@H](CCCNC(=N)N)C(=O)N[C@@H](CC(N)=O)C(=O)N[C@@H](CC(C)C)C(=O)N[C@H](C(=O)N1CCC[C@H]1C(=O)N[C@@H](CCCNC(=N)N)C(=O)N[C@H](C(=O)N[C@@H](CCC(=O)O)C(=O)N[C@@H](CO)C(N)=O)[C@@H](C)O)C(C)C)[C@@H](C)CC)C(C)C)[C@@H](C)CC
metabolised at 0.5 h, 100 µM [8]: 100%

CC(C)C[C@H](NC(=O)[C@H](CC(C)C)NC(=O)[C@H](CC(C)C)NC(=O)[C@H](CC(C)C)NC(=O)[C@H](CC(C)C)NC(=O)[C@H](CC(C)C)NC(=O)[C@H](CC(C)C)NC(=O)[C@H](CC(C)C)NC(=O)[C@H](CC(C)C)NC(=O)[C@H](CCCCN)NC(=O)[C@H](CCCCN)NC(=O)[C@@H](N)CCCCN)C(=O)N[C@@H](CCCCN)C(=O)N[C@@H](CCCCN)C(=O)N[C@@H](CCCCN)C(N)=O
Activity (Pseudomonas aeruginosa [9]): Active | Activity (Pseudomonas aeruginosa [10]): Active
